# From ChEMBL document CHEMBL2203144, “Synthesis and evaluation of antimicrobial activity of 4H-pyrimido[2,1-b]benzothiazole, pyrazole and benzylidene derivatives of curcumin” (Eur J Med Chem, 2012)
# Calls of active or inactive are those of the source. The calls are words filed in the database; no cut-off is given here.
# Columns and labels:
# Aspergillus flavus [1] = experiment: Antifungal activity against Aspergillus flavus after 72 hrs by agar disk diffusion method; type: functional
# Method in brief: (§1)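 Sterile filter-paper discs dipped in the acetone dilutions of compound (20–0.315 µM/mL), then dried to remove acetone. Sabouraud dextrose agar plates spread with 1 mL fungal culture. Discs placed aseptically; one drug-free disc served as growth control; fluconazole reference. Plates incubated upright 72 h at 28 °C. Zone of inhibition measured in mm with a scale.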
# Aspergillus flavus [2] = experiment: Antifungal activity against Aspergillus flavus after 72 hrs by broth dilution method; type: functional
# Method in brief: (§2)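 Compounds and fluconazole reference were dissolved in acetone at 120 µM/mL and serially diluted to 20–0.315 µM/mL. 10 µL compound plus 10 µL fungal culture broth added to 150 µL Sabouraud dextrose medium per well. Optical density recorded, then incubated 72 h at 28 °C. MIC95 taken from absence of turbidity. Acetone-at-same-dilution solvent control.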
# Providencia rettgeri = experiment: Antibacterial activity against Providencia rettgeri DRDE after 24 hrs by broth microdilution method; type: functional
# Method in brief: (§3)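 Microwell broth dilution in brain heart infusion broth (nutrient broth adjusted to pH 7.0). Inoculum from 16 h cultures, adjusted to 0.5 McFarland (1.5 × 10⁸ CFU/mL). 10 µL compound (serial dilutions 20 down to 0.625 or 0.312 µM/mL) plus 10 µL culture added to 150 µL broth. Incubated 24 h at 37 °C. MIC95 is the lowest concentration with no turbidity. Ciprofloxacin reference; inoculum and broth controls.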
# Bacillus cereus = experiment: Antibacterial activity against Bacillus cereus MTCC 7350 after 24 hrs by broth microdilution method; type: functional; method in brief: as §3
# Aspergillus fumigatus [3] = experiment: Antifungal activity against Aspergillus fumigatus after 72 hrs by broth dilution method; type: functional; method in brief: as §2
# Aspergillus niger [4] = experiment: Antifungal activity against Aspergillus niger after 72 hrs by agar disk diffusion method; type: functional; method in brief: as §1
# Aspergillus fumigatus [5] = experiment: Antifungal activity against Aspergillus fumigatus after 72 hrs by agar disk diffusion method; type: functional; method in brief: as §1
# Salmonella typhi = experiment: Antibacterial activity against Salmonella typhi ATCC 15499 after 24 hrs by broth microdilution method; type: functional, Salmonella enterica subsp. enterica serovar Typhi
# Method in brief: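 Broth microdilution in brain heart infusion broth in microwells. Inoculum was prepared from 16 h cultures adjusted to the 0.5 McFarland standard (1.5 × 10⁸ CFU/mL). Compounds were serially diluted from 20 down to 0.625 µM/mL and added to the broth, followed by the bacterial culture. Plates were incubated 24 h at 37 °C, with optical density read. MIC95 was the lowest concentration giving no turbidity. Inoculum and broth controls were included.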
# [6] = Cytotoxicity against human L123 cells after 48 hrs by MTT assay; type: cell-based
# Method in brief: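 MTT assay. 2×10³ cells per well in MEM + 10% FBS, attached 24 h, then treated at 5, 10, 20, 50 and 100 µM/mL for 48 h; controls received medium with 0.2% DMSO. Duplicate treatments. Cells PBS-washed, given MTT (stock 1 mg/mL) for 4 h at 37 °C. Formazan dissolved in DMSO, read at 590 nm. IC50 is the concentration reducing viability by 50%.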
# Pseudomonas aeruginosa = experiment: Antibacterial activity against Pseudomonas aeruginosa ATCC 23564 after 24 hrs by broth microdilution method; type: functional; method in brief: as §3
# Aspergillus niger [7] = experiment: Antifungal activity against Aspergillus niger after 72 hrs by broth dilution method; type: functional; method in brief: as §2
# Escherichia coli = experiment: Antibacterial activity against Escherichia coli ATCC 35218 after 24 hrs by broth microdilution method; type: functional; method in brief: as §3
# Staphylococcus aureus = experiment: Antibacterial activity against Staphylococcus aureus ATCC 11632 after 24 hrs by broth microdilution method; type: functional; method in brief: as §3
# [8] = Salmonella enterica subsp. enterica serovar Typhi
Structure (SMILES),inhibition zone (IZ) (Aspergillus flavus [1]),MIC95 (Aspergillus flavus [2]),MIC95 (Providencia rettgeri),MIC95 (Bacillus cereus),MIC95 (Aspergillus fumigatus [3]),inhibition zone (IZ) (Aspergillus niger [4]),inhibition zone (IZ) (Aspergillus fumigatus [5]),MIC95 (Salmonella typhi),IC50 [6],MIC95 (Pseudomonas aeruginosa),MIC95 (Aspergillus niger [7]),MIC95 (Escherichia coli),MIC95 (Staphylococcus aureus),MIC95 (Salmonella typhi; [8])
COc1cc(/C=C/C(=O)C2=C(/C=C/c3ccc(O)c(OC)c3)N=C3Sc4ccccc4N3C2c2ccccc2)ccc1O (centres undefined),inactive,inactive,20 uM/ml,5 uM/ml,inactive,inactive,inactive,20 uM/ml,> 100 uM/ml,10 uM/ml,inactive,inactive,20 uM/ml,–
COc1cc(/C=C/c2cc(/C=C/c3ccc(O)c(OC)c3)n(C(=O)c3ccncc3)n2)ccc1O,22 mm,2.5 uM/ml,inactive,inactive,inactive,18 mm,inactive,5 uM/ml,> 100 uM/ml,1.25 uM/ml,2.5 uM/ml,2.5 uM/ml,1.25 uM/ml,–
COc1cc(/C=C/C(=O)C2=C(/C=C/c3ccc(O)c(OC)c3)N=C3Sc4ccccc4N3C2c2ccc(O)c(OC)c2)ccc1O (centres undefined),11 mm,12 uM/ml,10 uM/ml,2.5 uM/ml,inactive,inactive,inactive,10 uM/ml,–,5 uM/ml,inactive,10 uM/ml,inactive,–
O=C(O)c1cn(C2CC2)c2cc(N3CCNCC3)c(F)cc2c1=O [CIPROFLOXACIN],–,–,1.25 uM/ml,0.625 uM/ml,–,–,–,2.5 uM/ml,–,1.25 uM/ml,–,1.25 uM/ml,1.25 uM/ml,–
COc1cc(/C=C/C(=O)CC(=O)/C=C/c2ccc(O)c(OC)c2)ccc1O [CURCUMIN],inactive,inactive,20 uM/ml,10 uM/ml,20 uM/ml,9 mm,12 mm,20 uM/ml,–,inactive,20 uM/ml,20 uM/ml,20 uM/ml,–
COc1cc(/C=C/C(=O)C2=C(/C=C/c3ccc(O)c(OC)c3)N=C3Sc4ccccc4N3C2c2c(Cl)cccc2Cl)ccc1O (centres undefined),inactive,inactive,10 uM/ml,5 uM/ml,inactive,inactive,inactive,–,> 100 uM/ml,20 uM/ml,inactive,20 uM/ml,inactive,inactive
COc1cc(/C=C/C(=O)C(=Cc2ccccc2)C(=O)/C=C/c2ccc(O)c(OC)c2)ccc1O,inactive,inactive,0.625 uM/ml,0.625 uM/ml,2.5 uM/ml,inactive,15 mm,2.5 uM/ml,–,inactive,inactive,1.25 uM/ml,1.25 uM/ml,–
COc1cc(/C=C/C(=O)C2=C(/C=C/c3ccc(O)c(OC)c3)N=C3Sc4ccccc4N3C2c2ccc([N+](=O)[O-])cc2)ccc1O (centres undefined),inactive,inactive,10 uM/ml,2.5 uM/ml,20 uM/ml,10 mm,15 mm,20 uM/ml,> 100 uM/ml,10 uM/ml,10 uM/ml,5 uM/ml,inactive,–
OC(Cn1cncn1)(Cn1cncn1)c1ccc(F)cc1F [FLUCONAZOLE],25 mm,1.25 uM/ml,–,–,1.25 uM/ml,18 mm,22 mm,–,–,–,2.5 uM/ml,–,–,–
COc1cc(/C=C/c2cc(/C=C/c3ccc(O)c(OC)c3)n(C(N)=O)n2)ccc1O,inactive,inactive,2.5 uM/ml,inactive,1.25 uM/ml,15 mm,20 mm,–,–,5 uM/ml,5 uM/ml,2.5 uM/ml,inactive,inactive
COc1cc(/C=C/c2cc(/C=C/c3ccc(O)c(OC)c3)n(-c3ccc([N+](=O)[O-])cc3[N+](=O)[O-])n2)ccc1O,20 mm,1.25 uM/ml,inactive,1.25 uM/ml,inactive,17 mm,inactive,2.5 uM/ml,> 100 uM/ml,inactive,2.5 uM/ml,inactive,1.25 uM/ml,–
COc1cc(/C=C/C(=O)C2=C(/C=C/c3ccc(O)c(OC)c3)N=C3Sc4ccccc4N3C2c2ccc(C)cc2)ccc1O (centres undefined),inactive,inactive,20 uM/ml,5 uM/ml,inactive,inactive,inactive,–,–,inactive,inactive,10 uM/ml,20 uM/ml,inactive
COc1cc(C=C(C(=O)/C=C/c2ccc(O)c(OC)c2)C(=O)/C=C/c2ccc(O)c(OC)c2)ccc1O,20 mm,1.25 uM/ml,2.5 uM/ml,1.25 uM/ml,inactive,inactive,inactive,5 uM/ml,> 100 uM/ml,2.5 uM/ml,inactive,inactive,2.5 uM/ml,–
COc1cc(/C=C/c2cc(/C=C/c3ccc(O)c(OC)c3)n(C(N)=S)n2)ccc1O,20 mm,1.25 uM/ml,1.25 uM/ml,0.625 uM/ml,2.5 uM/ml,22 mm,25 mm,2.5 uM/ml,–,2.5 uM/ml,2.5 uM/ml,inactive,1.25 uM/ml,–
COc1cc(/C=C/C(=O)C2=C(/C=C/c3ccc(O)c(OC)c3)N=C3Sc4ccccc4N3C2c2ccc(O)cc2)ccc1O (centres undefined),inactive,inactive,inactive,2.5 uM/ml,5 uM/ml,inactive,12 mm,20 uM/ml,–,10 uM/ml,inactive,5 uM/ml,1.25 uM/ml,–
